Bioassay records (PubChem BioAssay)
T cruzi growth-1 = T. cruzi intracellular proliferation inhibitors, primary screen, cell-based, beta-gal Tulahuen parasites, NIH3T3 host, luminescence; AID 624255, 2012; T. cruzi beta-gal in NIH3T3, GalScreen luminescence, 90 h; hit rate 5.9% among 77,000; inhibition, % at 8.34 µM;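 active = mean inhibition above about 93%, with at least 55% of replicates each passing it, limit read from the data, passing the limit was not always enough; inconclusive = only one of those two conditions holds; inactive = neither condition holds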
IDH1 R132H inh = inhibitors of IDH1 R132H reductase, primary screen, biochemical, plate reader, single point; AID 624101, 2012; diaphorase/resazurin fluorescence, 60 min; Isocitrate dehydrogenase [NADP] cytoplasmic (Homo sapiens), O75874; hit rate 0.18% among 70,000; inhibition, % at 10 µM; in the data active = inhibition above about 34%; inconclusive = no clear call, values can overlap the other calls; inactive = below about 11%
Target sequence (O75874 whole entry R132H): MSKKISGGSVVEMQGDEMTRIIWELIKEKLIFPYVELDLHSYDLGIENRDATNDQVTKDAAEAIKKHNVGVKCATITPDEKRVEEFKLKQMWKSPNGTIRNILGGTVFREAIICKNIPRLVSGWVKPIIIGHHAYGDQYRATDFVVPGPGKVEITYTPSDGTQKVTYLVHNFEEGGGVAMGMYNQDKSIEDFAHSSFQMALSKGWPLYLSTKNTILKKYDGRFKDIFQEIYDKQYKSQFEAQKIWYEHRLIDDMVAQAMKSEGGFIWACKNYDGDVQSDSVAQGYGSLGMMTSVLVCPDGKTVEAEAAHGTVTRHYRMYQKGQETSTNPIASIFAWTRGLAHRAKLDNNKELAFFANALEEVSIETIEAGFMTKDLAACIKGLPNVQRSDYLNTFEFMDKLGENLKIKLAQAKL
Pf Dd2 growth = P. falciparum Dd2 growth inhibitors, primary screen, SYBR Green fluorescence, single dose replicates | 72 h; stronger effect = lower value | activity change, % at 10 µM | hit rate 2.3% among 94,000; in the data active = activity change below about -80%; inconclusive = no clear call, values can overlap the other calls
KDM4C inh = inhibitors of GASC-1 (KDM4C) histone demethylase, primary screen, biochemical, single concentration HTS; Lysine-specific demethylase 4C (Homo sapiens), Q9H3R0; inhibition, % at 12.5 µM; GST-KDM4C 2-372, H3K9me3 peptide, LANCE TR-FRET; hit rate 0.15% among 96,000;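 active = mean replicate inhibition above about 25%, with at least 55% of replicates also reaching it, limit read from the data, passing the limit was not always enough; inconclusive = only one of those two conditions met; inactive = neither condition met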
Target sequence (Q9H3R0 2-372 limits assumed): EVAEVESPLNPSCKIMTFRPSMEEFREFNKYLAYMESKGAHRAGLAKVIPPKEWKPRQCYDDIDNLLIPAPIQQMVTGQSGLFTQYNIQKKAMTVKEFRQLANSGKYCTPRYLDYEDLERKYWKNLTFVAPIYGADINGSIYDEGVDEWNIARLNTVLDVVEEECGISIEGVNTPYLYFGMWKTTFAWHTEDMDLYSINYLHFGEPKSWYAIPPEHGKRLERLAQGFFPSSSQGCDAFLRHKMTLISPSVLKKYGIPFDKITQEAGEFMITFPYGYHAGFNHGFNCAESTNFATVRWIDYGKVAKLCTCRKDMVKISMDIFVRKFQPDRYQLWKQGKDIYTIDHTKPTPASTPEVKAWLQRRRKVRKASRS
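System: N-terminal GST-fused human GASC-1 (KDM4C) fragment, residues 2-372 / Amount: 10 nM GST-KDM4C in enzyme reaction / Also added: H3K9me3 peptide with Fe(II)/2OG / Times: 30 min demethylation and 1 h detection at room temperature / Signal: LANCE TR-FRET / Read-out basis: Fall in 671/618 emission ratio as inhibition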
T cruzi growth-2 = T. cruzi intracellular proliferation inhibitors, confirmation, cell-based, NIH3T3 host, beta-gal parasite, luminescence, cherry-pick. shares compounds with T cruzi growth-1. T. cruzi beta-gal in NIH3T3, GalScreen luminescence, 90 h. inhibition, % at 8.35 µM. hit rate 72% among 5,600. AID 651739, 2012;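 active = mean replicate inhibition above about 95% and at least 55% of replicates individually reaching it, limit read from the data; inconclusive = only one of the two criteria is met; inactive = neither criterion is met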
T cruzi growth-3 = inhibitors of intracellular T. cruzi replication, confirmation, NIH3T3 host cells, beta-gal parasites, cherry-pick, set 2; shares compounds with T cruzi growth-1; T. cruzi beta-gal in NIH3T3, GalScreen luminescence, 90 h; inhibition, % at 2.09 µM; hit rate 21% among 5,600; AID 651740, 2012;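 active = mean inhibition above about 95%, with at least 55% of replicates also reaching it, limit read from the data; inconclusive = meets just one of the two conditions; inactive = meets neither condition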
NIH3T3 tox = cytotoxicity in mouse NIH/3T3 fibroblasts, confirmation, cytotoxicity control for T. cruzi proliferation inhibitor project, cell-based, cherry-pick, single point; shares compounds with T cruzi growth-1; NIH/3T3 viability, CellTiter-Glo ATP luminescence, 90 h; cytotoxicity (signal decrease), % at 8.35 µM; hit rate 14% among 5,600; AID 651742, 2012;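 active = mean signal decrease across replicates above about 35% based on untreated-well scatter, with enough replicates individually passing, limit read from the data; inconclusive = no rule stated though some were filed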
3T3 cytotox 2 = NIH/3T3 fibroblast cytotoxicity, confirmation, cytotoxicity control, cell-based, cherry-pick, single point, set 2; NIH/3T3 viability, CellTiter-Glo ATP luminescence, 90 h; shares compounds with T cruzi growth-1; inhibition, % at 24.9 µM; AID 651744, 2012; hit rate 56% among 5,600;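 active = mean loss of cell viability signal at or above a set limit, and enough replicates individually reaching it; inconclusive = meets only the mean limit or only the replicate share; inactive = meets neither condition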
Large screens that a line does not name were inactive (follow-up assays come after a bar, where shown). In the library only some 5.9% were active in any assay of this set; here they are far more common.

O=C(C1CCCC1)N1CCCCN2[C@H](CO)[C@H](c3ccc(-c4cccc(F)c4)cc3)[C@H]2C1	T cruzi growth-1 117.7 (no result: IDH1 R132H inh, KDM4C inh) | T cruzi growth-2 108.1 | T cruzi growth-3 inactive | NIH3T3 tox inactive | 3T3 cytotox 2 102.4
COc1c(O)c(C(=O)/C=C\c2ccccc2)c(OC)c(OC)c1OC	none (no result: T cruzi growth-1, Pf Dd2 growth, KDM4C inh)
O=C(C1CCC1)N1CC[C@@H]2[C@H]1c1cc(-c3cccc(F)c3)ccc1N[C@@H]2CO	T cruzi growth-1 101 (no result: IDH1 R132H inh) | T cruzi growth-2 105 | T cruzi growth-3 109 | NIH3T3 tox inactive | 3T3 cytotox 2 74
O=S(=O)(c1cccs1)N1CCCCN2[C@H](CO)[C@H](c3ccc(-c4ccccc4)cc3)[C@@H]2C1	T cruzi growth-1 inconclusive (no result: IDH1 R132H inh) | T cruzi growth-2 107 | T cruzi growth-3 inactive | NIH3T3 tox inactive | 3T3 cytotox 2 inactive
O=C(C[C@@H]1CC[C@@H]2[C@H](COC[C@H](O)CN2C(=O)Nc2ccc(Cl)cc2)O1)NCCc1ccncc1	T cruzi growth-1 98.7 (no result: IDH1 R132H inh) | T cruzi growth-2 99.2 | T cruzi growth-3 inactive | NIH3T3 tox inactive | 3T3 cytotox 2 inactive
CC(C)CC#Cc1ccc2c(c1)O[C@@H](CN(C)C(=O)Nc1ccccc1)[C@H](C)CN([C@@H](C)CO)S2(=O)=O	T cruzi growth-1 121 | T cruzi growth-2 107 | T cruzi growth-3 inactive | NIH3T3 tox inactive | 3T3 cytotox 2 78
O=C(c1cccc(F)c1)N1CCCCN2[C@H](CO)[C@@H](c3ccc(-c4ccc(F)cc4)cc3)[C@H]2C1	none (no result: IDH1 R132H inh, KDM4C inh)
C[C@@H]1CN([C@H](C)CO)S(=O)(=O)c2ccc(C#Cc3ccccc3)cc2O[C@@H]1CN(C)C(=O)Nc1ccccc1	none
COc1ccc(OCC(=O)Nc2ccc3oc(-c4ccc(C)cc4C)nc3c2)cc1	none (no result: T cruzi growth-1, Pf Dd2 growth, KDM4C inh)
O=C(COc1ccccc1Cl)Nc1ccc2oc(-c3ccccc3Br)nc2c1	none (no result: T cruzi growth-1, Pf Dd2 growth, KDM4C inh)
Cc1ccccc1NC(=O)CSc1nc(-c2ccc(Cl)cc2)cc(C(F)(F)F)n1	none (no result: T cruzi growth-1, Pf Dd2 growth, KDM4C inh)
CN(C)CC#Cc1ccc([C@H]2[C@H](CO)N3CCCCN(C(=O)CN(C)C)C[C@@H]23)cc1	T cruzi growth-1 inconclusive, Pf Dd2 growth -89.3 (no result: IDH1 R132H inh) | T cruzi growth-2 inactive | T cruzi growth-3 inactive | NIH3T3 tox inactive | 3T3 cytotox 2 inactive
O=C(c1cccc(F)c1)N1CCCCN2[C@H](CO)[C@@H](c3ccc(-c4ccncc4)cc3)[C@H]2C1	none (no result: IDH1 R132H inh)
C[C@@H]1CCCCO[C@H](CN(C)Cc2ccccc2)[C@H](C)CN([C@@H](C)CO)C(=O)c2cc(NS(C)(=O)=O)ccc2O1	none
O=S(=O)(c1cccs1)N1CCCCN2[C@H](C1)[C@H](c1ccc(-c3ccccc3)cc1)[C@@H]2CO	T cruzi growth-1 101 (no result: IDH1 R132H inh) | T cruzi growth-2 108 | T cruzi growth-3 inactive | NIH3T3 tox inactive | 3T3 cytotox 2 inconclusive
O=C(CC1CC1)Nc1ccc2c(c1)[C@@H]1C[C@@H](CC(=O)N3CCCCC3)O[C@@H](CO)[C@@H]1O2	T cruzi growth-1 104 | T cruzi growth-2 inactive | T cruzi growth-3 inactive | NIH3T3 tox inactive | 3T3 cytotox 2 inactive
CN(C)C(=O)c1cccc(-c2ccc3c(c2)[C@H]2[C@H](CCN2S(=O)(=O)c2ccccc2)[C@@H](CO)N3)c1	T cruzi growth-1 99.7 (no result: IDH1 R132H inh) | T cruzi growth-2 96.2 | T cruzi growth-3 inactive | NIH3T3 tox inactive | 3T3 cytotox 2 inactive
C[C@H]1CN([C@@H](C)CO)C(=O)c2cccc(N(C)C)c2O[C@@H]1CN(C)Cc1ccc(C(F)(F)F)cc1	T cruzi growth-1 103 | T cruzi growth-2 inactive | T cruzi growth-3 inactive | NIH3T3 tox inactive | 3T3 cytotox 2 66
C[C@@H]1CN([C@@H](C)CO)C(=O)c2c(c3ccccc3n2C)-c2ccccc2CO[C@H]1CN(C)S(=O)(=O)c1ccc(F)cc1	none (no result: IDH1 R132H inh)
COc1cccc(S(=O)(=O)N2CCCCN3[C@H](CO)[C@H](c4ccc(-c5cccnc5)cc4)[C@@H]3C2)c1	T cruzi growth-1 118 (no result: IDH1 R132H inh) | T cruzi growth-2 103 | T cruzi growth-3 inactive | NIH3T3 tox inactive | 3T3 cytotox 2 inactive
CC(C)=CCC[C@@H](C)C/C=N/NC(=O)CCCCC(=O)NO	none (no result: T cruzi growth-1, Pf Dd2 growth, KDM4C inh)
COc1ccc(S(=O)(=O)N(C(C)=O)c2ccc3oc4c(c3c2)CC(C)CC4)cc1[N+](=O)[O-] (configuration not stated)	none (no result: T cruzi growth-1, Pf Dd2 growth, KDM4C inh)
COc1cccc(-c2ccc3c(c2)O[C@@H](CN(C)Cc2cccnc2)[C@@H](C)CN([C@H](C)CO)S3(=O)=O)c1	none
COc1ccc(NC(=O)N2CCCCN3[C@H](CO)[C@H](c4ccc(-c5ccccc5C)cc4)[C@H]3C2)cc1	none (no result: IDH1 R132H inh)
C/C=C/c1ccc2c(c1)O[C@@H](CN(C)C(=O)Nc1ccc(C(F)(F)F)cc1)[C@@H](C)CN([C@H](C)CO)S2(=O)=O	T cruzi growth-1 110 | T cruzi growth-2 101 | T cruzi growth-3 inactive | NIH3T3 tox 59 | 3T3 cytotox 2 52
CC(=O)c1ccc(NC(=O)C(C)N2C(=O)C3C4C=CC(C5CC45)C3C2=O)cc1 (configuration not stated)	none (no result: T cruzi growth-1, Pf Dd2 growth, KDM4C inh)
N#Cc1c(NC(=O)CSc2ncccn2)sc2c1CCCC2	none (no result: T cruzi growth-1, Pf Dd2 growth, KDM4C inh)
O=C(C[C@H]1CC[C@@H]2[C@H](COC[C@H](O)CN2Cc2ccc(Oc3ccccc3)cc2)O1)Nc1nccs1	T cruzi growth-1 133.1 (no result: IDH1 R132H inh) | T cruzi growth-2 103.1 | T cruzi growth-3 inactive | NIH3T3 tox inactive | 3T3 cytotox 2 52.3
O=C(Nc1cccc(F)c1)N1CCCCN2[C@H](CO)[C@@H](c3ccc(-c4ccncc4)cc3)[C@@H]2C1	T cruzi growth-1 103.0 (no result: IDH1 R132H inh) | T cruzi growth-2 113.1 | T cruzi growth-3 inactive | NIH3T3 tox 36.0 | 3T3 cytotox 2 30.8
